{"source": "paper PMC6176901", "about": "(ChemMedChem, 2018)", "key": {"[1]": {"tested_on": "GMII (human Golgi α-mannosidase II)", "settings": "ref 9a, cited from earlier work"}, "[2]": {"tested_on": "U2OS (Human Bone Osteosarcoma Epithelial Cells)", "experiment": "Cytotoxic MTS assay, U2OS", "assay_type": "cell-based", "settings": "72 h, read-out: Cytotoxic activity IC50, U2OS", "procedure,_shortened": "(§1)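 Human lines grown in DMEM/RPMI 1640 with 10% fetal calf serum; CEM-DNR and K562-TAX sublines selected in rising daunorubicin or paclitaxel. Seeded at 25000–35000 cells/mL in 384-well plates; DMSO solutions added at time zero; 72 h at 37 °C, 5% CO2. MTS added for 1–4 h; OD at 490 nm. Survival versus control wells; IC50 from dose-response curves. Technical duplicates, ≥3 biological replicates.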"}, "[3]": {"tested_on": "CCRF-CEM (T-lymphoblastic leukemia)", "experiment": "Cytotoxic MTS assay, CCRF-CEM", "assay_type": "cell-based", "settings": "Homo sapiens, 72 h, read-out: Cytotoxic activity IC50, CCRF-CEM", "procedure,_shortened": "as §1"}, "[4]": {"tested_on": "cancer and non-malignant cell lines", "experiment": "Cytotoxic MTS assay, statements over several cell lines", "assay_type": "cell-based", "settings": "read-out: cytotoxicity, range over sensitive lines", "procedure,_shortened": "as §1"}, "hERManI": {"target": "hERManI", "settings": "read-out: Ki for hERManI (in AspMan column); cited from earlier work"}, "[5]": {"tested_on": "K562 (acute myeloid leukemia)", "experiment": "Cytotoxic MTS assay, K562", "assay_type": "cell-based", "procedure,_shortened": "as §1"}, "Cytotoxic MTS assay, BJ": {"experiment": "Cytotoxic MTS assay, BJ", "assay_type": "cell-based", "settings": "human, BJ cells (non-malignant fibroblasts)", "procedure,_shortened": "as §1"}, "[6]": {"settings": "cited from earlier work"}, "[7]": {"tested_on": "CEM-DNR (T-lymphoblastic leukemia, daunorubicin resistant)", "experiment": "Cytotoxic MTS assay, CEM-DNR", "assay_type": "cell-based", "settings": "Homo sapiens, 72 h, read-out: Cytotoxic activity IC50, CEM-DNR", "procedure,_shortened": "as §1"}, "[8]": {"tested_on": "A549 (human lung adenocarcinoma)", "experiment": "Cytotoxic MTS assay, A549", "assay_type": "cell-based", "settings": "A549, 72 h, read-out: Cytotoxic activity IC50, A549", "procedure,_shortened": "as §1"}, "[9]": {"experiment": "Cytotoxic MTS assay, MRC-5", "assay_type": "cell-based", "settings": "human, MRC-5 cells (non-malignant lung fibroblasts)", "procedure,_shortened": "as §1"}, "[10]": {"tested_on": "K562-TAX (acute myeloid leukemia, overexpressing the P-glycoprotein)", "experiment": "Cytotoxic MTS assay, K562-TAX", "assay_type": "cell-based", "settings": "72 h, read-out: Cytotoxic activity IC50, K562-TAX", "procedure,_shortened": "as §1"}, "[11]": {"target": "LMan (human lysosomal α-mannosidase)", "settings": "read-out: LMan IC50 (in LManII column); ref 9a; cited from earlier work"}}}
{"compound": "OC[C@@H](O)[C@@H]1[C@H](O)[C@H](O)CN1Cc1ccccc1", "note": "[Compound 25]", "values": [{"measurement": "Selectivity index, LMan/GMII", "setting": "[1]", "value": 2}]}
{"compound": "O[C@H]1[C@H]2[C@H](O)CCCN2C[C@H]1O", "note": "[Compound 1, (1S,2R,8R,8aR)-trihydroxy-indolizidine]", "values": [{"measurement": "IC50", "setting": "[2]", "value": "> 200", "unit": "µM"}, {"measurement": "IC50", "setting": "[3]", "value": "113 ± 12", "unit": "µM"}, {"measurement": "IC50", "setting": "[4]", "value": "110 to 140", "unit": "µM"}, {"measurement": "Ki", "setting": "hERManI", "value": "> 10000", "unit": "µM"}, {"measurement": "IC50", "setting": "[5]; Homo sapiens, K562, 72 h, read-out: Cytotoxic activity IC50, K562", "value": "> 200", "unit": "µM"}, {"measurement": "K562 inhibition, in words", "setting": "[5]; non-resistant K562", "value": "did not inhibit"}, {"measurement": "IC50 at 72 h", "setting": "Cytotoxic MTS assay, BJ", "value": "> 200", "unit": "µM"}, {"measurement": "pKa ligand, Water pH=7, calculated by Sladek et al.", "setting": "[6]", "value": 7.8}, {"measurement": "IC50", "setting": "[7]", "value": "132 ± 20", "unit": "µM"}, {"measurement": "IC50", "setting": "[8]", "value": "> 200", "unit": "µM"}, {"measurement": "IC50 at 72 h", "setting": "[9]", "value": "> 200", "unit": "µM"}, {"measurement": "IC50", "setting": "[10]", "value": "137 ± 13", "unit": "µM"}]}
{"compound": "OC[C@@H](O)[C@H]1NC[C@@H](O)[C@H]1O", "note": "[Compound 24, 1,4-dideoxy-1,4-imino-D-mannitol]", "values": [{"measurement": "IC50", "setting": "[11]", "value": 13, "unit": "µM"}, {"measurement": "pKa ligand, Water pH=7, calculated by Sladek et al.", "setting": "[6]", "value": 6.6}, {"measurement": "IC50", "setting": "[1]; read-out: GMII IC50 (in GMIIb column)", "value": 100, "unit": "µM"}]}
